Active and inactive are the calls of the source. No cut-off for these calls is given here.
Key:
[1] = biological target: T1, Neuronal acetylcholine receptor subunit alpha-7 (Homo sapiens, UniProt P36544); experiment: Agonist activity at alpha7-5HT3 chimera expressed in human SH-EP1 cells by FLIPR assay; assay type: functional, cell-based
Target sequence in this assay (P36544 23-502 limits assumed): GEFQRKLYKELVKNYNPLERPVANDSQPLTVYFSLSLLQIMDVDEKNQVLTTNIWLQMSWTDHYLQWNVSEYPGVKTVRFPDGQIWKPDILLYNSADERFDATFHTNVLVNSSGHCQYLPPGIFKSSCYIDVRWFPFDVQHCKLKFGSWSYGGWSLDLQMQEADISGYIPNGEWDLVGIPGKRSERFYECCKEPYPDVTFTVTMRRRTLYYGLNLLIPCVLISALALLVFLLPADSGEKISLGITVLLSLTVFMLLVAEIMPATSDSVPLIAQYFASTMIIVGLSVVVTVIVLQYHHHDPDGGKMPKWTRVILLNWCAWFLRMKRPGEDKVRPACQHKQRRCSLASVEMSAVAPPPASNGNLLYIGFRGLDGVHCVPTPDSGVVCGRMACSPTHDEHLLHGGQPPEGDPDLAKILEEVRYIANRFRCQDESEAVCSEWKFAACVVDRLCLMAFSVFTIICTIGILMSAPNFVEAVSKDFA

[2] = biological target: Neuronal acetylcholine receptor subunit alpha-7 (Rattus norvegicus, UniProt Q05941); experiment: Displacement of [3H]MLA from alpha-7 nACh receptor in rat brain; assay type: tissue-based
Chain of Neuronal acetylcholine receptor subunit alpha-7 (Rattus norvegicus, UniProt Q05941) (Q05941 whole entry): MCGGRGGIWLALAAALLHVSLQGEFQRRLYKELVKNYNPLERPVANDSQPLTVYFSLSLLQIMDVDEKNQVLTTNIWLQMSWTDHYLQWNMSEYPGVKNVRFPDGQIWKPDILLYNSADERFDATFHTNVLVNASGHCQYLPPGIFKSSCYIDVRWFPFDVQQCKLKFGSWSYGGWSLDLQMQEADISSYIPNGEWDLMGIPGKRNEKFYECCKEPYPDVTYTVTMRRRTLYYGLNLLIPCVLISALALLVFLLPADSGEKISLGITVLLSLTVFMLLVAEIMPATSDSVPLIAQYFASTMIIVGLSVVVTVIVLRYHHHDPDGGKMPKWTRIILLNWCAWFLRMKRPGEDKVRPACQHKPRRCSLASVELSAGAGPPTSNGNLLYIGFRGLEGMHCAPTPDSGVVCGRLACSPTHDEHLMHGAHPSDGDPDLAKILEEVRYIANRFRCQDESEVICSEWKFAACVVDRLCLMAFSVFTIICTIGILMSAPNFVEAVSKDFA
How it was run: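 Rat brain homogenate binding with [3H]MLA; individual Ki values, mean ± SEM reported when more than 3 measurements.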

[3] = Ratio of drug level in brain to plasma in mouse at 10 mg/kg after 60 min; assay type: ADME, organism-based; parameters: dose 10 mg/kg
How it was run: (§1)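 Mouse brain uptake: brain and plasma concentrations after a 10 mg/kg dose, ratio taken at 5 and 60 min.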

[4] = Apparent permeability from apical to basolateral side in dog MDCK cells; assay type: ADME, cell-based, Canis lupus familiaris
How it was run: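 MDCK monolayer permeability measured apical to basolateral, expressed as Papp (x10^-6 cm/s).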

[5] = Metabolic stability in rat liver microsomes assessed as hepatic extraction ratio after 30 mins; assay type: ADME, Microsome
How it was run: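 Rat liver microsome incubation; stability reported as fraction of compound remaining after 30 min relative to t0 concentration.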

[6] = Ratio of drug level in brain to plasma in mouse at 10 mg/kg after 5 mins; assay type: ADME, organism-based; parameters: dose 10 mg/kg; how it was run: as §1
Plasma [7] = experiment: Drug level in rat plasma at 1 mg/kg, sc; assay type: ADME, organism-based; parameters: dose 1 mg/kg, route subcutaneous; conditions: in vivo
How it was run: (§2)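 Rats given amphetamine 1 mg/kg iv to disrupt gating, then test drug sc (0.01–1.0 mg/kg, n = 6-9). Gating is the conditioning/test EEG field potential ratio from paired tones at 0.5 Hz, monitored 30 min, expressed as % reversal. Brain and plasma levels taken about 37 min post-dose.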

Brain [8] = experiment: Drug level in rat brain at 1 mg/kg, sc; assay type: ADME, organism-based; parameters: dose 1 mg/kg, route subcutaneous; conditions: in vivo, read-out: Drug uptake; how it was run: as §2
[9] = Toxicity in dog ECG model assessed as drug level causing no observable adverse effects; assay type: organism-based, Canis lupus familiaris; conditions: in vivo, read-out: Activity
How it was run: (§3)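 Acute dog ECG cardiovascular safety study; no-observable-adverse-effect dose set, with Cmax measured at that dose.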

Brain [10] = experiment: Drug level in rat brain at 0.01 mg/kg, sc; assay type: ADME, organism-based; parameters: dose 0.01 mg/kg, route subcutaneous; conditions: in vivo, read-out: Drug uptake; how it was run: as §2
[11] = biological target: Muscarinic acetylcholine receptor M3 (Homo sapiens) (UniProt P20309); experiment: Displacement of [3H]DAMP from human muscarinic M3 receptor expressed in CHO cells at 10 uM; assay type: cell-based
Chain of Muscarinic acetylcholine receptor M3 (Homo sapiens) (P20309 whole entry, looked up): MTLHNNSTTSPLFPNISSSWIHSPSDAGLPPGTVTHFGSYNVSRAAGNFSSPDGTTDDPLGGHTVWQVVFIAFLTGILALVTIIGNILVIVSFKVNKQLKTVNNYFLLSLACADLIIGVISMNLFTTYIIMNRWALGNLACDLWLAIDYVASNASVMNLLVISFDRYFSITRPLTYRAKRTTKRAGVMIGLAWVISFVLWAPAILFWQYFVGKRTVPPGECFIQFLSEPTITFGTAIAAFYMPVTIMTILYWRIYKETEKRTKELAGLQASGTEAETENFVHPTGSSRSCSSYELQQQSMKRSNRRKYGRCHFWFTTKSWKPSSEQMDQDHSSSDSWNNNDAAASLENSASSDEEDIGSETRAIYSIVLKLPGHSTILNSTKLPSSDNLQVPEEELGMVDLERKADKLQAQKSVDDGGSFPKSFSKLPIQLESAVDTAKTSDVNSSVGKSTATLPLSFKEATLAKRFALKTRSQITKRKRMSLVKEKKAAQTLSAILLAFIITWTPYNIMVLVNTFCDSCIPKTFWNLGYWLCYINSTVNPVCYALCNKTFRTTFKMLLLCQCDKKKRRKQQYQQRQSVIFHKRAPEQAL
How it was run: (§4)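 Human muscarinic receptors in transfected CHO cells; radioligands [3H]pirenzepine (M1), [3H]AF-DX 384 (M2), [3H]DAMP (M3); percent block at 10 µM.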

[12] = biological target: T2, 5-hydroxytryptamine receptor 3A (Rattus norvegicus, UniProt P35563); experiment: Binding affinity to rat 5HT3 receptor
T2 sequence (P35563 whole entry): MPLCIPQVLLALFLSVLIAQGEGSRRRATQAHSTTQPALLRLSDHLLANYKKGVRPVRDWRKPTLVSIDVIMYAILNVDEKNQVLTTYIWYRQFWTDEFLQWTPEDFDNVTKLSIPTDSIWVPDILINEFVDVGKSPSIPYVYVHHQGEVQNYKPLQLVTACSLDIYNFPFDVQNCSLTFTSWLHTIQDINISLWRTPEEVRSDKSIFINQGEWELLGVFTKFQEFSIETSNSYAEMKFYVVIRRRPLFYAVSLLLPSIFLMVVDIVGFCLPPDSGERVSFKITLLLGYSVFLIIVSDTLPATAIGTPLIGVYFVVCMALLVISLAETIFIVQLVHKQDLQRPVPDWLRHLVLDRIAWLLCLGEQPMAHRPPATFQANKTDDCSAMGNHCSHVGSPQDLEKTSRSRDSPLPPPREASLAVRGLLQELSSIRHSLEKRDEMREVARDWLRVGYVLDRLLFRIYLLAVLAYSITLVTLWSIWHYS

[13] = biological target: T3, Muscarinic acetylcholine receptor M1 (Homo sapiens) (UniProt P11229); experiment: Displacement of [3H]pirenzepine from human muscarinic M1 receptor expressed in CHO cells at 10 uM; assay type: cell-based; how it was run: as §4
T3 sequence (whole entry): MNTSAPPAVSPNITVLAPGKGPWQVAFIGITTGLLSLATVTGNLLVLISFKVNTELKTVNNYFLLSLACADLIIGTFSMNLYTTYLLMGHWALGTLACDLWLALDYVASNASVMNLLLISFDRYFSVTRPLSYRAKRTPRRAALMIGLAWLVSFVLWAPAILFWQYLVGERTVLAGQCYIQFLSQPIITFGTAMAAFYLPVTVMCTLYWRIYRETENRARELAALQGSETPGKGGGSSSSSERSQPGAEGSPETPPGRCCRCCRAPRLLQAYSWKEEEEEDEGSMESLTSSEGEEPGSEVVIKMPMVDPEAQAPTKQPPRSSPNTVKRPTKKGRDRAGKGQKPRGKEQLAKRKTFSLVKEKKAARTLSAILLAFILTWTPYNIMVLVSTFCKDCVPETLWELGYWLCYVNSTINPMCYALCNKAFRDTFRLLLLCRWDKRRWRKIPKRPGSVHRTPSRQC

[14] = biological target: Neuronal acetylcholine receptor; alpha4/beta2 (Rattus norvegicus) (UniProt P09483+P12390); experiment: Displacement of [3H][…] from alpha-4-beta-2 nACh receptor in rat brain at 1 uM; assay type: tissue-based
How it was run: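 Rat brain homogenate binding using [3H][…]; percent block at 1 µM.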

[15] = Drug level in rat brain at 1 mg/kg, sc twice daily for 6 days; assay type: ADME, organism-based; parameters: dose 1 mg/kg, route subcutaneous; conditions: read-out: Drug uptake
How it was run: (§5)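 Rats dosed sc twice daily for 6 days with drug 1 mg/kg or 0.9% saline vehicle (n = 8). On day 7, amphetamine-induced gating deficit challenged with acute drug 1 mg/kg sc; brain and plasma exposures measured.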

Plasma [16] = experiment: Drug level in rat plasma at 0.01 mg/kg, sc; assay type: ADME, organism-based; parameters: dose 0.01 mg/kg, route subcutaneous; conditions: in vivo; how it was run: as §2
[17] = Metabolic stability in human liver microsomes assessed as half life; assay type: ADME, Microsome
hERG (KCNH2) = hERG (KCNH2) (Homo sapiens, UniProt Q12809); experiment: Inhibition of human ERG expressed in HEK293 cells at 20 uM; assay type: cell-based; conditions: HEK293 cells that express hERG
Chain of hERG (KCNH2) (Q12809 whole entry): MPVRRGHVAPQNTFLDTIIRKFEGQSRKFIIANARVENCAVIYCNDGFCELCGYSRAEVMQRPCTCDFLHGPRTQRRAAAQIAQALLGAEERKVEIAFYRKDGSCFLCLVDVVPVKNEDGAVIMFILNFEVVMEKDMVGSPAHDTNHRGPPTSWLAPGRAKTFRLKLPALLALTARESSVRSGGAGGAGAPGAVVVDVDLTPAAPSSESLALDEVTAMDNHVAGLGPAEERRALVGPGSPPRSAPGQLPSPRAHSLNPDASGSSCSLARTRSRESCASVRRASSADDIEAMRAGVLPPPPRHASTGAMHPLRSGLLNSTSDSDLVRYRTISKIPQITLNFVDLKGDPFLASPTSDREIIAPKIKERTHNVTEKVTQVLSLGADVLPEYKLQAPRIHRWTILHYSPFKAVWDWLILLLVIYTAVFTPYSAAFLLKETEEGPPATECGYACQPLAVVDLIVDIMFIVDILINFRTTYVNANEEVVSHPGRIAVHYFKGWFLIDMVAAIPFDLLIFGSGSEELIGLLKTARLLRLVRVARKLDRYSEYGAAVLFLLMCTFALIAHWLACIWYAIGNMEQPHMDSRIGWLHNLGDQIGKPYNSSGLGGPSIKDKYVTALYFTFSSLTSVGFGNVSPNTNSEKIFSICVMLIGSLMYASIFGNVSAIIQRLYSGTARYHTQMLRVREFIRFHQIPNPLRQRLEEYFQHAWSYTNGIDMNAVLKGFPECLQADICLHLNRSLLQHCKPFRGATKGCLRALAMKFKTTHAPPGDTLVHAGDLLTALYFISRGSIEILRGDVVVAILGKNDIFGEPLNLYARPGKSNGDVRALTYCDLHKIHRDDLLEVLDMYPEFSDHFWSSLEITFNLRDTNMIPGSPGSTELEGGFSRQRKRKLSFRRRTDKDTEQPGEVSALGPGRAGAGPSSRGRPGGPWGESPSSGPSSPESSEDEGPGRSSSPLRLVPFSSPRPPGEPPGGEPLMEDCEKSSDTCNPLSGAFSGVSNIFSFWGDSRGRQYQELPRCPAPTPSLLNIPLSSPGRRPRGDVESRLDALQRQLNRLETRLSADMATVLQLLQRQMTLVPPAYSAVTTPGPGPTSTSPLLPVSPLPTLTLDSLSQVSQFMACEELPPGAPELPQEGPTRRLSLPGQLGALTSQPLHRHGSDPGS
How it was run: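 Patch-clamp on hERG current (IKr) in HEK cells; percent inhibition at 20 µM; aqueous solubility checked by HPLC in pH 7 buffer.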

[18] = Cmax in dog ECG model; assay type: ADME, organism-based, Canis lupus familiaris; conditions: in vivo; how it was run: as §3
Rattus norvegicus [19] = experiment: Reversal of amphetamine-induced auditory gating deficit in sc dosed rat auditory sensory gating model; assay type: functional; how it was run: as §2
Plasma [20] = experiment: Drug level in rat plasma at 0.1 mg/kg, sc; assay type: ADME, organism-based; parameters: dose 0.1 mg/kg, route subcutaneous; conditions: in vivo; how it was run: as §2
[21] = Oral bioavailability in Sprague-Dawley rat at 5 mg/kg; assay type: ADME, organism-based; conditions: in vivo
How it was run: (§6)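 Sprague-Dawley rats given a single 5.0 mg/kg oral dose; pharmacokinetic parameters derived from plasma.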

Rattus norvegicus [22] = experiment: Volume of distribution at steady state in Sprague-Dawley rat at 5 mg/kg, po; assay type: ADME, organism-based; parameters: dose 5 mg/kg, route oral; conditions: in vivo; how it was run: as §6
[23] = biological target: T4, Muscarinic acetylcholine receptor M2 (Homo sapiens) (UniProt P08172); experiment: Displacement of [3H]AF-DX384 from human muscarinic M2 receptor expressed in CHO cells at 10 uM; assay type: cell-based; how it was run: as §4
T4 sequence (whole entry): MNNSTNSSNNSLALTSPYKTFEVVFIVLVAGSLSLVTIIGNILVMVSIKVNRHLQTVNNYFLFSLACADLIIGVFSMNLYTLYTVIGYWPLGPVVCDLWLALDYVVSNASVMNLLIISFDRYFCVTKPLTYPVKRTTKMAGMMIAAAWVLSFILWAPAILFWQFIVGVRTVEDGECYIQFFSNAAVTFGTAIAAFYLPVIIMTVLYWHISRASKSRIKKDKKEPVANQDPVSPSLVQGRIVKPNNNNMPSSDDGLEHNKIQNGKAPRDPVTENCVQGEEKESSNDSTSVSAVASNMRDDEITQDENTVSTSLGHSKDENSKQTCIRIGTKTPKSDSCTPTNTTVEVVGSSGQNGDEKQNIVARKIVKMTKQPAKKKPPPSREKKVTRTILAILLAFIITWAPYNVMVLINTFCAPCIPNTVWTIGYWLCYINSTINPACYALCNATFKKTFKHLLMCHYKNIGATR

[24] = Drug level in rat plasma at 0.24 mg/kg, iv after 30 mins; assay type: ADME, organism-based; parameters: dose 0.24 mg/kg, route intravenous
[25] = Clearance in Sprague-Dawley rat at 5 mg/kg, po; assay type: ADME, organism-based; parameters: dose 5 mg/kg, route oral; conditions: in vivo; how it was run: as §6
Rattus norvegicus [26] = experiment: Reversal of amphetamine-induced auditory gating deficit in rat at 1 mg/kg, sc twice daily for 6 days; assay type: functional, organism-based; parameters: dose 1 mg/kg; how it was run: as §5
[27] = Half life in Sprague-Dawley rat at 5 mg/kg, po; assay type: ADME, organism-based; parameters: dose 5 mg/kg, route oral; conditions: in vivo; how it was run: as §6
[28] = biological target: T1, Neuronal acetylcholine receptor subunit alpha-7; experiment: Displacement of [3H]MLA from alpha-7 nACh receptor in human IMR32 cells; assay type: cell-based, IMR-32
Target sequence in this assay (P36544 whole entry): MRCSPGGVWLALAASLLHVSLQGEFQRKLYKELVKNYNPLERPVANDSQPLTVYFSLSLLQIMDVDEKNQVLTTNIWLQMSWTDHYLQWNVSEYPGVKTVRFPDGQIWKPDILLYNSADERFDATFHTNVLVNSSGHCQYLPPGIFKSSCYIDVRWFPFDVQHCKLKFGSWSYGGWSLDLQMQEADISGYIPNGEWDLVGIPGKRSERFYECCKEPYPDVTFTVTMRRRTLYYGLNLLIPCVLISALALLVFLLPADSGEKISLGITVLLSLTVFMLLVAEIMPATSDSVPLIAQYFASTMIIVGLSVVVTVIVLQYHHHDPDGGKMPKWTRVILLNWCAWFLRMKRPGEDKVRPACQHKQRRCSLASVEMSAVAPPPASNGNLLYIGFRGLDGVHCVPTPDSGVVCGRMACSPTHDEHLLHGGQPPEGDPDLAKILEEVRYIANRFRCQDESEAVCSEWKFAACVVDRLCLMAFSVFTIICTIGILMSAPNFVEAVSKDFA

Brain [29] = experiment: Drug level in rat brain at 0.1 mg/kg, sc; assay type: ADME, organism-based; parameters: dose 0.1 mg/kg, route subcutaneous; conditions: in vivo; how it was run: as §2
[30] = Drug level in rat plasma at 1 mg/kg, sc twice daily for 6 days; assay type: ADME, organism-based; parameters: dose 1 mg/kg, route subcutaneous; how it was run: as §5

O=C(N[C@@H]1C[C@H]2CCN(C2)C1)c1ccc2occc2c1
EC50 [1]: 81 nM
Ki [2]: 6.2 nM
Kp at 1 h [3]: 1.15
Papp A→B [4]: 3.8 ×10⁻⁶ cm/s
hepatic extraction ratio at 0.5 h [5]: < 0.27
Kp at 5 min [6]: 0.27

O=C(N[C@@H]1C[C@H]2CCN(C2)C1)c1cc2sccc2cn1
EC50 [1]: 70 nM
Ki [2]: 7 nM
hepatic extraction ratio at 0.5 h [5]: 0.71

O=C(N[C@@H]1C[C@H]2CCN(C2)C1)c1cc2cccn2cn1
EC50 [1]: 129 nM
Ki [2]: 14 nM
hepatic extraction ratio at 0.5 h [5]: 0.86

O=C(N[C@@H]1C[C@H]2CCN(C2)C1)c1cc2ccoc2cn1
concentration (Plasma [7]): 1100 nM
concentration (Brain [8]): 1200 nM
EC50 [1]: 46 nM
Ki [2]: 2.9 nM
NOAEL [9]: 40 mg/kg
concentration (Brain [10]): 5.3 nM
Activity [11]: 15%
Ki [12]: 350 nM
Activity [13]: 16%
Activity [14]: < 1%
concentration at 144 h [15]: 350 nM
concentration (Plasma [16]): 12 nM
half-life [17]: > 120 min
inhibition at 20 µM (hERG (KCNH2)): 25%
Kp at 1 h [3]: 1.88
Cmax [18]: 22000 nM
Activity (Rattus norvegicus [19]): Dose-dependent effect
minimal effective dose (Rattus norvegicus [19]; read-out: MED): 0.1 mg/kg
concentration (Plasma [20]): 60 nM
bioavailability [21]: 40%
Vdss (Rattus norvegicus [22]): 2.4 L/kg
Papp A→B [4]: 21 ×10⁻⁶ cm/s
Activity [23]: 25%
concentration at 0.5 h [24]: 130 nM
CL/F [25]: 72 mL/min/kg
Kp at 5 min [6]: 1.52
Activity (Rattus norvegicus [26]): Active
half-life [27]: 48 min
Ki [28]: 9 nM
concentration (Brain [29]): 47 nM
concentration at 144 h [30]: 490 nM

— ChEMBL document CHEMBL1145564, “Discovery of N-[(3R,5R)-1-azabicyclo[3.2.1]oct-3-yl]furo[2,3-c]pyridine-5-carboxamide as an agonist of the alpha7 nicotinic acetylcholine receptor: in vitro and in vivo activity” (Bioorg Med Chem Lett, 2008)
